Test [1] deals with T1, Nuclear factor NF-kappa-B p105 subunit (Homo sapiens, UniProt P19838).
T1 sequence (P19838 whole entry): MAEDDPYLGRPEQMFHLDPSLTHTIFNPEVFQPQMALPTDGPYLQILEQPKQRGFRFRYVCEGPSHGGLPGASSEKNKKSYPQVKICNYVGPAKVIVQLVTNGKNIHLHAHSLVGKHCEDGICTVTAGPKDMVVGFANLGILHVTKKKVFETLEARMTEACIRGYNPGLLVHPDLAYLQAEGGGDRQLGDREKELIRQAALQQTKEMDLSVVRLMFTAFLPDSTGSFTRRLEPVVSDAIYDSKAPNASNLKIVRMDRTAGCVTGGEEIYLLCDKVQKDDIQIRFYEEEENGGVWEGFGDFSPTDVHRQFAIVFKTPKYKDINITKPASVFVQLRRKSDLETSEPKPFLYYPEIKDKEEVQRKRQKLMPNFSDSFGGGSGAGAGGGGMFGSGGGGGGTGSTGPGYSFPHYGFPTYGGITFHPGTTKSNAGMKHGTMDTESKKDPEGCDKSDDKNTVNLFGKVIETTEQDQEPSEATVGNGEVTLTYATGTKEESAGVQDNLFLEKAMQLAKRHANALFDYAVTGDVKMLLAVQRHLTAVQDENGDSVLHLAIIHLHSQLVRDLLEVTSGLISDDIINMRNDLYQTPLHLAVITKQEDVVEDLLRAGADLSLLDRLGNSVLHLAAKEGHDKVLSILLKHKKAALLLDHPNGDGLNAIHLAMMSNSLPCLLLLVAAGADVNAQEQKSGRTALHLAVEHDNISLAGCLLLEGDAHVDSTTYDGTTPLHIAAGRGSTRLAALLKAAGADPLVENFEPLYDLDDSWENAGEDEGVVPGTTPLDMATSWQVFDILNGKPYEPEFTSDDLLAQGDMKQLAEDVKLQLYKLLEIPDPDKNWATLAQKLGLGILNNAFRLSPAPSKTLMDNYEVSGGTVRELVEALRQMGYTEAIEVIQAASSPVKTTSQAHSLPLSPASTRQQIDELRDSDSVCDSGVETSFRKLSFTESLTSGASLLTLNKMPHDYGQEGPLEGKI
Description: Inhibition of NFkappa p50 isolated from nuclear extract of human HeLa cells assessed as blockade of binding to biotinylated consesus sequence by chemiluminescence assay. In short, it runs like this: (§1)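 ELISA-format transcription factor assay. HeLa nuclear extract was treated with samples, and activated p50 or p65 bound to a biotinylated consensus sequence was detected by chemiluminescence on a plate reader. IC50 reported in μM.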

The target of another test is Transcription factor p65 (Human, UniProt Q04206). The test can be described thus: Inhibition of NFkappa p65 isolated from nuclear extract of human HeLa cells assessed as blockade of binding to biotinylated consesus sequence by chemiluminescence assay. The method, boiled down: as §1
Transcription factor p65, sequence (Q04206 whole entry): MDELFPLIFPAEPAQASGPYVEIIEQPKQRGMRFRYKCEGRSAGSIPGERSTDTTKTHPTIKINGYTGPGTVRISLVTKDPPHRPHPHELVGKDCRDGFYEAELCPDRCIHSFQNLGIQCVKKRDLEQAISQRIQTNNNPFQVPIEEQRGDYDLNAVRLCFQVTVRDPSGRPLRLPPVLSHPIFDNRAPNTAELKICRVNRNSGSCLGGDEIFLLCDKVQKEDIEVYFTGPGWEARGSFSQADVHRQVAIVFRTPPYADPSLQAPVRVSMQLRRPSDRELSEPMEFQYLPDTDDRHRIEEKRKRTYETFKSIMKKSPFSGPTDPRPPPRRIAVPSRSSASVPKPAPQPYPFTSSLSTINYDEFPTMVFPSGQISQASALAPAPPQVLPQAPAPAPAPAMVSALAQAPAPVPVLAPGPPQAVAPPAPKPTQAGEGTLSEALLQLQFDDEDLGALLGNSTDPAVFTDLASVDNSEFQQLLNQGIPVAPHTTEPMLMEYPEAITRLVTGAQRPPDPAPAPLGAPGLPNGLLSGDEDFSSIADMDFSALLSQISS

SMILES strings stand for the structures.

The record followed here is BindingDB's records for doi:10.1021/np1002065 (The Ohio State University, 2010).

For the compound `C=C(C)[C@H]1Cc2c(oc3c4c(cc(=O)c-3c2O)OC(C)(C)C=C4)-c2c(O)cc(O)c(O)c21` [artobiloxanthone], the IC50 in test [1] turned out to be 3.7 µM; on Transcription factor p65 it was 2.3 µM.

For `C=C(C)[C@H]1Cc2c(oc3cc(O)c(CC=C(C)C)c(=O)c-3c2O)C2=C1C(=O)C(=O)C(CC=C(C)C)C2=O` (stereo partly specified) [Artonin O], the concentration for half-maximal inhibition (IC50) (in test [1]; at Transcription factor p65) was greater than 10 µM throughout.

As to `CC1(C)C=Cc2cc3c(cc2O1)Oc1cc(O)ccc1C(=O)C3` [Artoristilbene], the 50% inhibitory concentration (IC50) (in test [1]; at Transcription factor p65) was greater than 10 µM throughout.

As usually defined, the IC50 is the midpoint of a concentration-inhibition curve.
